Consider one compound from ChEMBL document CHEMBL3808372, “Identification of quinones as novel PIM1 kinase inhibitors” (Bioorg Med Chem Lett, 2016).

Test [1] concerns the target Rho-associated protein kinase 2 (Homo sapiens) (UniProt O75116). Put plainly: Inhibition of human ROCK2 (1 to 431 amino acid residues) assessed as enzyme activity at 10 uM by KINOMEScan assay. Also noted: scale not given: the % may be the effect or the level left. The gist of the method:
(§1)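 Single-concentration competition binding screen (KINOMEscan) across a 100-kinase panel at 10 μM. Primary binding read-out is reported as % of control: (test signal − positive-control signal)/(negative-control signal − positive-control signal) × 100. Lower values indicate stronger binding.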

In test [2] the target is Insulin-like growth factor 1 receptor (Homo sapiens) (UniProt P08069). Put plainly: Inhibition of human IGF1R (972 to 1294 amino acid residues) assessed as enzyme activity at 10 uM by KINOMEScan assay expressed in bacterial system assessed as enzyme activity at 10 uM by KINOMEScan assay. Set-up: scale not given: the % may be the effect or the level left. The procedure, abridged: (§2)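 Commercial KINOMEscan binding panel of 100 kinases, test compound at 10 μM. Results are primary-screen binding interactions expressed as % Ctrl = (test compound signal − positive control signal)/(negative control signal − positive control signal) × 100. Lower % Ctrl means stronger binding.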

Test [3] concerns the target Focal adhesion kinase 1 (Homo sapiens) (UniProt Q05397). Nature of the test: Inhibition of human FAK (402 to 696 amino acid residues) assessed as enzyme activity at 10 uM by KINOMEScan assay expressed in bacterial system assessed as enzyme activity at 10 uM by KINOMEScan assay. Also noted: scale not given: the % may be the effect or the level left. The procedure, abridged: (§3)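 Competition binding screen on a 100-kinase KINOMEscan panel, compound tested at a single 10 μM concentration. Primary binding read-out expressed as % Ctrl = (test compound signal − positive control signal)/(negative control signal − positive control signal) × 100, with lower values meaning stronger binding.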

The target in test [4] is NUAK family SNF1-like kinase 2 (Homo sapiens) (UniProt Q9H093). Put plainly: Inhibition of human SNARK (22 to 333 amino acid residues) assessed as enzyme activity at 10 uM by KINOMEScan assay. Set-up: scale not given: the % may be the effect or the level left. The gist of the method: as §1
Test [5] deals with Serine/threonine-protein kinase PLK4 (Homo sapiens) (UniProt O00444). Put plainly: Inhibition of human PLK4 (1 to 273 amino acid residues) assessed as enzyme activity at 10 uM by KINOMEScan assay. Set-up: scale not given: the % may be the effect or the level left. The gist of the method:
as §1

Test [6] concerns the target Atypical kinase COQ8A, mitochondrial (Homo sapiens) (UniProt Q8NI60). Put plainly: Inhibition of full length human ADCK3 expressed in bacterial system assessed as enzyme activity at 10 uM by KINOMEScan assay. Also noted: scale not given: the % may be the effect or the level left. The gist of the method: as §2
Test [7] has as its target Fibroblast growth factor receptor 2 (Homo sapiens) (UniProt P21802). Put plainly: Inhibition of human FGFR2 (457 to 769 amino acid residues) assessed as enzyme activity at 10 uM by KINOMEScan assay expressed in bacterial system assessed as enzyme activity at 10 uM by KINOMEScan assay. Set-up: scale not given: the % may be the effect or the level left. The gist of the method: as §2

For test [8], the target named is Phosphatidylinositol 4,5-bisphosphate 3-kinase catalytic subunit gamma isoform (Homo sapiens) (UniProt P48736). Put plainly: Inhibition of human PIK3CG (144 to 1102 amino acid residues) assessed as enzyme activity at 10 uM by KINOMEScan assay. Also noted: scale not given: the % may be the effect or the level left. The gist of the method: as §1
Test [9] addresses Cyclin-dependent kinase 7 (Homo sapiens) (UniProt P50613). Nature of the test: Inhibition of full length human CDK7 assessed as enzyme activity at 10 uM by KINOMEScan assay. Set-up: scale not given: the % may be the effect or the level left. The procedure, abridged: as §3
Test [10] addresses Cyclin-dependent kinase (Homo sapiens) (UniProt P06493+P11802+P24941+Q00535+Q00534+P50613+Q00526+Q00536+Q07002+P49336+Q00537+P21127+Q96Q40+Q9BWU1+O94921+P50750+Q15131+Q14004+Q8IZL9+Q9NYV4). Put plainly: Share of MOE computational kinase hits for CDK.
Test [11] has as its system Tyrosine-protein kinase ABL1 (Homo sapiens), P00519 [T315I]. Nature of the test: Inhibition of human ABL1 kinase T315I mutant phosphorylation (229 to 512 amino acid residues) assessed as enzyme activity at 10 uM by KINOMEScan assay. Set-up: scale not given: the % may be the effect or the level left. The procedure, abridged:
as §3

Test [12] has as its target Cyclin-dependent kinase 3 (Homo sapiens) (UniProt Q00526). Nature of the test: Inhibition of full length human CDK3 expressed in bacterial system assessed as enzyme activity at 10 uM by KINOMEScan assay. Also noted: scale not given: the % may be the effect or the level left. The procedure, abridged:
as §3

Test [13] concerns the target Casein kinase I isoform gamma-2 (Homo sapiens) (UniProt P78368). Nature of the test: Inhibition of full length human CSNK1G2 expressed in bacterial system assessed as enzyme activity at 10 uM by KINOMEScan assay. Set-up: scale not given: the % may be the effect or the level left. The gist of the method:
as §2

The target of test [14] is Cyclin-dependent kinase 9 (Homo sapiens) (UniProt P50750). Nature of the test: Inhibition of full length human CDK9 expressed in bacterial system assessed as enzyme activity at 10 uM by KINOMEScan assay. Set-up: scale not given: the % may be the effect or the level left. The procedure, abridged: as §2
The target in test [15] is Fibroblast growth factor receptor 3 (Homo sapiens) (UniProt P22607). Put plainly: Inhibition of human FGFR3 (442 to 771 amino acid residues) assessed as enzyme activity at 10 uM by KINOMEScan assay expressed in bacterial system assessed as enzyme activity at 10 uM by KINOMEScan assay. Set-up: scale not given: the % may be the effect or the level left. The procedure, abridged: as §3

Test [16] concerns the target Serine/threonine-protein kinase pim-2 (Homo sapiens) (UniProt Q9P1W9). Nature of the test: Inhibition of human PIM2 (1 to 291 amino acid residues) expressed in bacterial system assessed as enzyme activity at 10 uM by KINOMEScan assay. Set-up: scale not given: the % may be the effect or the level left. The procedure, abridged: as §1
The target in test [17] is MAP kinase-activated protein kinase 2 (Homo sapiens) (UniProt P49137). Nature of the test: Inhibition of human MAPKAPK2 (48 to 345 amino acid residues) expressed in bacterial system assessed as enzyme activity at 10 uM by KINOMEScan assay. Also noted: scale not given: the % may be the effect or the level left. The procedure, abridged: as §3
Test [18] has as its target Receptor tyrosine-protein kinase erbB-4 (Homo sapiens) (UniProt Q15303). Put plainly: Inhibition of human ERBB4 (690 to 994 amino acid residues) assessed as enzyme activity at 10 uM by KINOMEScan assay expressed in bacterial system assessed as enzyme activity at 10 uM by KINOMEScan assay. Also noted: scale not given: the % may be the effect or the level left. The gist of the method: as §3

Test [19] has as its target High affinity nerve growth factor receptor (Homo sapiens) (UniProt P04629). Nature of the test: Inhibition of human TRKA (475 to 790 amino acid residues) assessed as enzyme activity at 10 uM by KINOMEScan assay. Set-up: scale not given: the % may be the effect or the level left. The gist of the method:
as §2

Test [20] is described as follows: Cytotoxicity against human DU145 cells assessed as cell growth inhibition after 72 hrs by Alamar blue assay. Format: functional, cell-based. The settings on record: DU-145, 72 h.
For test [21], the target named is MAP kinase-interacting serine/threonine-protein kinase 1 (Homo sapiens) (UniProt Q9BUB5). Nature of the test: Inhibition of full length human MKNK1 assessed as enzyme activity at 10 uM by KINOMEScan assay. Also noted: scale not given: the % may be the effect or the level left. The gist of the method: as §3
The target of test [22] is Serine/threonine-protein kinase pim-1 (Homo sapiens, UniProt P11309). Put plainly: Inhibition of human PIM1 (15 to 313 amino acid residues) expressed in bacterial system assessed as enzyme activity at 10 uM by KINOMEScan assay. Set-up: scale not given: the % may be the effect or the level left. The procedure, abridged: as §1
In test [23] the target is MAP/microtubule affinity-regulating kinase 3 (Homo sapiens) (UniProt P27448). Put plainly: Inhibition of full length human MARK3 expressed in bacterial system assessed as enzyme activity at 10 uM by KINOMEScan assay. Set-up: scale not given: the % may be the effect or the level left. The procedure, abridged: as §2
Test [24] deals with Mitogen-activated protein kinase 8 (Homo sapiens) (UniProt P45983). Nature of the test: Inhibition of full length human JNK1 assessed as enzyme activity at 10 uM by KINOMEScan assay. Also noted: scale not given: the % may be the effect or the level left. The procedure, abridged:
as §3

What is called IC50 is the point on the concentration scale where inhibition reaches its midpoint. In the case of `O=C1C2=C(C(=O)c3c(O)ccc(O)c31)[C@@H](O)[C@@H](O)[C@@H](O)C2`, the Activity in test [1] was 77%; in test [2], 100%; in test [3], 95%; in test [4], 90%; in [5], 89%; in test [6], 100%. Moreover, the Activity in test [7] was found to be 100%; in test [8], 68%; in test [9] it was 88%; in [11] it was 95%; in test [12] it was 88%; in test [13], 100%. The Activity in [14] was determined as 100%; in test [15] it was 93%; in test [16], 67%; in test [17], 93%; in [18] it was 95%; in [19] it was 78%. Further, the Activity worked out at 45% in [21], 34% in test [22], 100% in test [23] and 96% in [24]. The compound also had a % of MOE kinase hits in test [10] of 7%. The IC50 in [20] was found to be 8.21 µM.
